Assay results from different studies.
Target: Histone deacetylase 1 (HDAC1, Homo sapiens, UniProt Q13547)

| SMILES | observed | mode | method | endpoint | result |
| --- | --- | --- | --- | --- | --- |
| Cc1nc2ccccc2n1Cc1ccc(C(=O)NO)cn1 | enzyme activity | inhibitor |  | IC50 | 27.9 µM |
| O=C(NO)c1ccc(NC(=O)C2(c3ccc(C(F)(F)F)c(F)c3)CCCC2)cc1 | enzyme activity | inhibitor |  | IC50 | 0.222 µM |
| CCCON(Cc1ccc(C(=O)NO)cc1)C(=O)Nc1ccc(N(C)C)cc1 | enzyme activity | inhibitor | fluorescence | IC50 | 0.715 µM |
| C=CCC[C@@H]1NC(=O)[C@H]2CCCN2C(=O)[C@H](Cc2ccccc2)NC(=O)C(C)(C)NC1=O | enzyme activity | inhibitor |  | IC50 | > 300 µM |
| CCCC[C@H](NC(=O)C1CN(C)C1)c1ncc(-c2cc3ccccc3nc2OC)[nH]1 | enzyme activity | inhibitor |  | IC50 | 0.068 µM |
| O=C(CCCCCCC(=O)Nc1ccc([C@H]2O[C@@H](CSc3nc(-c4ccccc4)c(-c4ccccc4)o3)C[C@@H](c3ccc(CO)cc3)O2)cc1)NO | cell-free assay |  |  | Kd | > 30.2 µM |
| O=C(NO)c1ccc(NC(=O)C2(c3ccccc3)CCOCC2)c(F)c1 | enzyme activity | inhibitor |  | IC50 | 0.073 µM |
| CC(C)C[C@H]1CC(=O)N[C@@H](C)C(=O)N[C@@H](CCCCCC(=O)O)C(=O)N[C@@H](Cc2c[nH]c3ccccc23)C(=O)N1 | enzyme activity | inhibitor |  | IC50 | 0.1 µM |
| O=C(NO)c1ccc(NC(=O)C2(c3ccc(Cl)cc3)CCCC2)c(F)c1 | enzyme activity | inhibitor |  | IC50 | 0.774 µM |
| C/C=C1\NC(=O)[C@H]2CSSCC/C=C/[C@H](CC(=O)N[C@H](C(C)C)C(=O)N2)OC(=O)[C@H](C(C)C)NC1=O | cell-free assay |  |  | Kd | 0.00317 µM |
| CCC[C@H](NC(=O)C1CN(C)C1)c1ncc(-c2cc3ccccc3nc2OC)[nH]1 | enzyme activity | inhibitor | fluorescence | IC50 | 0.28 µM |
| CCCON(Cc1ccc(C(=O)NO)cc1)C(=O)Nc1ccccc1 | enzyme activity | inhibitor | fluorescence | IC50 | 0.742 µM |
